Only some compounds are listed: those with a hit (about 4% of all), similar ones and a draw of the others.
GPR7 antag = GPR7 receptor antagonists, primary screen, cell-based, fluorescence, single concentration; Neuropeptides B/W receptor type 1 (Homo sapiens), P48145; GPR7-expressing cells, fluorescence antagonist assay; inhibition, % at 4.4 µM; 290,000 compounds, 1.1% hits; in the data active = inhibition above about 16%, passing the limit was not always enough;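 also: cells stimulated with the agonist NPW; 0% = agonist with vehicle and 100% = vehicle without agonist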
MPTP inh = mitochondrial permeability transition pore inhibitors, primary screen, biochemical, isolated mouse mitochondria, absorbance; inhibition, % at 10 µM; AID 602449, 2012; Ca2+ swelling absorbance, 30 min; 360,000 compounds, 1.4% hits;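 active = inhibition of 50% or more, scaled per plate between neutral and stimulator controls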;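 also: 0% = DMSO wells given calcium and 100% = 1 mM EGTA wells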
TAAR1 antagonist = human TAAR1 antagonists, primary screen, Fluo-8 calcium fluorescence, CHO RD-HGA16 cells. Trace amine-associated receptor 1 (Homo sapiens), Q96RJ0. antagonist. inhibition, % at 3 µM. 360,000 compounds, 1.5% hits. AID 624466, 2012;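 active = inhibition above a per-plate cutoff, the mean inhibition of test compounds on that plate plus 3 SD, cut at about 49% in these data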;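 also: 0% = DMSO plus EC80 beta-PEA response and 100% = DMSO alone without agonist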
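System: CHO RD-HGA16 cells bearing hTAAR1. Reagent: EC80 β-phenethylamine stimulus. Schedule: seeding 17-24 h prior, 75-min 37 °C, 30-min RT dye loading. Signal: Fluo-8 intracellular calcium dye fluorescence, real-time kinetic reads. Read-out: % inhibition from peak post-agonist over basal fluorescence ratio. Benchmarks: vehicle wells and EC80 agonist wells. Replicates: n of 1.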
TAAR1 agonist = human TAAR1 agonists, primary screen, Fluo-8 calcium fluorescence, CHO RD-HGA16 cells; Trace amine-associated receptor 1 (Homo sapiens), Q96RJ0; vehicle wells 0%, saturating PEA agonist 100%; activation, % at 3 µM; 360,000 compounds, 0.99% hits;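 active = activation above the mean activation of all test compounds in the run plus 3 SD, cut at about 38% in these data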
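Benchmarks: low control DMSO, high control PEA (EC100); System: CHO RD-HGA16 cells carrying human TAAR1 plus Gα16; Detection: Fluo-8 fluorescence, 5 s baseline then 140 s kinetic read; Schedule: 17-24 h plating, Fluo-8 75 min 37 °C, 30 min RT; Read-out basis: % activation from peak over basal fluorescence ratio, DMSO-to-PEA scaled.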
DAGLB inh = DAGLB lipase inhibitors, primary screen, biochemical, fluorescence, HTS | Diacylglycerol lipase-beta (Homo sapiens), Q8NCG7 | HEK293T DAGLB membrane lysate, EnzChek fluorogenic substrate | inhibition, % at 5.17 µM | 340,000 compounds, 0.059% hits; in the data active = inhibition above about 34%;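 also: 0% = enzyme with vehicle and 100% = wells lacking enzyme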
Target sequence (Q8NCG7 whole entry, looked up): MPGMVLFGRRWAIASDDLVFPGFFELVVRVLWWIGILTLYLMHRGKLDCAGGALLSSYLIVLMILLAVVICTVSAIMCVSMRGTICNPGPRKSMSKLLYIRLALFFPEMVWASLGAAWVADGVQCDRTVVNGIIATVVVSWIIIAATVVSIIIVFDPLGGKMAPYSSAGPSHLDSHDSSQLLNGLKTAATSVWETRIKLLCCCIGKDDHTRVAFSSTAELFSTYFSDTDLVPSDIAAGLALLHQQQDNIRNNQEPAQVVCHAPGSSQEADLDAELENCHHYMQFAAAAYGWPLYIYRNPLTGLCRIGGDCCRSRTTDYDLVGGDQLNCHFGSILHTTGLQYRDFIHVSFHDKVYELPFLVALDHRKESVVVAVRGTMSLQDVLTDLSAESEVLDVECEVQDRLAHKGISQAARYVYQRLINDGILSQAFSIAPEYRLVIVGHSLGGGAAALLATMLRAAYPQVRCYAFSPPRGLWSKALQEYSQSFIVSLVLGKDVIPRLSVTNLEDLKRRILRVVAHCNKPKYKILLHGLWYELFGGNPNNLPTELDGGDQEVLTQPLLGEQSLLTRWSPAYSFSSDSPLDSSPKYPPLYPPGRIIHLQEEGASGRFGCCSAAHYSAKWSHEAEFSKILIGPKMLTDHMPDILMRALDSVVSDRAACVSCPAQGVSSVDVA
nonsel antag count = nonselective antagonists in TAAR1 counter-screen cells, counter-screen for hTAAR1 antagonist project, cell-based, fluorescence, calcium; shares compounds with TAAR1 antagonist; counterscreen cell line, antagonist mode; inhibition, % at 3 µM; 2,400 compounds, 77% hits; AID 651780, 2012; in the data active = inhibition above about 22%;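 also: CHO-Ga16 host cells stimulated with ATP at an EC80 level; 0% = agonist EC80 plus vehicle and 100% = vehicle without agonist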
TAAR1 antag conf = human TAAR1 antagonists, retest of hits, confirmation, cell-based, fluorescence; shares compounds with TAAR1 antagonist; TAAR1-expressing cells, fluorescence antagonist read-out; inhibition, % at 3 µM; 2,400 compounds, 40% hits; in the data active = inhibition above about 49%;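 also: CHO-Ga16 host cells challenged with agonist PEA near its EC80; 0% = agonist at EC80 plus vehicle and 100% = vehicle with no agonist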
Ga16 ag counter = calcium activation in Ga16-expressing cells, counter-screen for TAAR1 antagonist project, cell-based, fluorescence. shares compounds with TAAR1 antagonist. agonist counterscreen. activation, % at 3 µM. 2,400 compounds, 18% hits; in the data active = activation above about 12%;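 also: 0% = vehicle wells and 100% = saturating stimulus response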
TAAR1 ag count = TAAR1 activation by candidate antagonists – cell-based, fluorescence, counter-screen for TAAR1 antagonist project; shares compounds with TAAR1 antagonist; hTAAR1 cell line, agonist mode; activation, % at 3 µM; 2,400 compounds, 2% hits; in the data active = activation above about 37%;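 also: CHO cells stably expressing TAAR1 with calcium dye readout; 0% = DMSO vehicle and 100% = full agonist response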
Active calls of the source: *.

What do the screens show for `CCC(=O)c1ccc(OC(=O)N2CCOCC2)cc1`?
GPR7 antag: -14.2; MPTP inh: 0.6; TAAR1 antagonist: -19.0; TAAR1 agonist: 1.5; DAGLB inh: 1.2

What do the screens show for `CCOC(=O)c1cnc2ccc(C)cc2c1Nc1ccc(N2CCOCC2)cc1`?
GPR7 antag: -7.8; MPTP inh: 0.0; TAAR1 antagonist: 61.5*; TAAR1 agonist: 10.4; DAGLB inh: 3.0; nonsel antag count: 30.4*; TAAR1 antag conf: 58.0*; Ga16 ag counter: 12.8*; TAAR1 ag count: 19.2

Results for Cn1c(/C=C(\C#N)C(N)=S)ccc1-c1ccc(Br)cc1 ?
GPR7 antag: 0.9; MPTP inh: 0.3; TAAR1 antagonist: 67.1*; TAAR1 agonist: 9.5; DAGLB inh: 12.9; nonsel antag count: 25.1*; TAAR1 antag conf: 39.1; Ga16 ag counter: 5.8; TAAR1 ag count: 14.8

Results for CCN(CC)c1ccc(S(=O)(=O)N2CCOCC2)cc1NC(=O)COC(=O)/C=C/c1ccccc1 ?
MPTP inh: -0.7; TAAR1 antagonist: 69.7*; TAAR1 agonist: 17.5; DAGLB inh: -7.3; nonsel antag count: 31.0*; TAAR1 antag conf: 48.5; Ga16 ag counter: 6.9; TAAR1 ag count: 4.8

How did COc1cc(NC(=O)[C@@H]2CCCN(S(=O)(=O)c3cccc4cccnc34)C2)cc(OC)c1OC do in these assays?
MPTP inh: -0.4; TAAR1 antagonist: 51.5*; TAAR1 agonist: 19.8; DAGLB inh: -0.2; nonsel antag count: 29.0*; TAAR1 antag conf: 39.9; Ga16 ag counter: 7.8; TAAR1 ag count: 5.5

How did CCCS(=O)(=O)c1c(S(=O)(=O)CCC)c2c3ccccc3ccn2c1C(=O)OC do in these assays?
GPR7 antag: -8.7; MPTP inh: -0.1; TAAR1 antagonist: 48.7*; TAAR1 agonist: 9.1; DAGLB inh: -1.9; nonsel antag count: 16.4; TAAR1 antag conf: 31.5; Ga16 ag counter: 5.5; TAAR1 ag count: 4.5

How did C=C1C(=O)CC2=C1[C@](Cc1ccc(F)cc1)(C(=O)OC)N(C(=O)c1ccccc1)C2 do in these assays?
MPTP inh: 0.4; TAAR1 antagonist: -2.2; TAAR1 agonist: 0.8

What do the screens show for `O=C(C(=O)N1CCN(S(=O)(=O)c2ccc(OC(F)(F)F)cc2)CC1)c1cccc(C(F)(F)F)c1`?
TAAR1 antagonist: -8.3; TAAR1 agonist: -2.2

How did Cc1cccc(N2CCN(C(=O)C3CCN(S(=O)(=O)c4cccc5cccnc45)CC3)CC2C)c1 (centres undefined) do in these assays?
MPTP inh: -1.5; TAAR1 antagonist: 75.4*; TAAR1 agonist: 15.0; DAGLB inh: 0.5; nonsel antag count: 27.8*; TAAR1 antag conf: 53.6*; Ga16 ag counter: 11.3; TAAR1 ag count: 9.4

What do the screens show for `CCN(CC)S(=O)(=O)c1ccc(/C(O)=C(\C#N)c2nc3ccccc3n2C)cc1`?
GPR7 antag: -11.7; MPTP inh: -1.1; TAAR1 antagonist: 63.4*; TAAR1 agonist: 34.6; DAGLB inh: 1.7; nonsel antag count: 35.1*; TAAR1 antag conf: 48.8*; Ga16 ag counter: 12.6*; TAAR1 ag count: 14.1

What do the screens show for `CCc1cccc(Nc2cc(C)n(-c3cccc(CC)c3)c(=O)c2)c1`?
TAAR1 antagonist: -9.7; TAAR1 agonist: 2.1

What do the screens show for `COc1ccc(N2C(=O)c3n[nH]c(C)c3C2c2cccc(C(F)(F)F)c2)cc1` (centres undefined)?
TAAR1 antagonist: -18.5; TAAR1 agonist: 2.7

How did Cc1nn(C(C)C(=O)N2CCCC2)c(=O)c2nn(-c3ccccc3)c(C)c12 (centres undefined) do in these assays?
GPR7 antag: -0.5; MPTP inh: -0.7; TAAR1 antagonist: -13.0; TAAR1 agonist: 0.9; DAGLB inh: -2.7

Results for CC(=O)c1ccc(NC(=O)c2ccc(S(=O)(=O)c3ccccc3)cc2)cc1 ?
GPR7 antag: -1.5; MPTP inh: 1.3; TAAR1 antagonist: 69.4*; TAAR1 agonist: 20.6; DAGLB inh: -4.7; nonsel antag count: 38.7*; TAAR1 antag conf: 61.1*; Ga16 ag counter: 12.4*; TAAR1 ag count: 15.7

Results for COc1ccc(CCNC/C=C/c2ccccc2)cc1 ?
GPR7 antag: 1.1; MPTP inh: 0.7; TAAR1 antagonist: -1.2; TAAR1 agonist: 12.0; DAGLB inh: -0.5

How did COc1cc2cnc(-c3ccccc3)c(-c3cccc(C(F)(F)F)c3)c2cc1OC do in these assays?
MPTP inh: 0.4; TAAR1 antagonist: 50.7*; TAAR1 agonist: 9.2; DAGLB inh: -6.9; nonsel antag count: 14.6; TAAR1 antag conf: 18.6; Ga16 ag counter: 1.7; TAAR1 ag count: 1.6

Results for COc1ccc(N2C(=O)[C@@H]3[C@H](C2=O)[C@H](C(C)=O)N2c4ccccc4C=C[C@@H]32)cc1 ?
GPR7 antag: -2.8; MPTP inh: 0.5; TAAR1 antagonist: -25.3; TAAR1 agonist: 2.0; DAGLB inh: -0.6

How did O=c1oc2ccccc2c(Nc2ccccc2O)c1[N+](=O)[O-] do in these assays?
GPR7 antag: -4.0; MPTP inh: 0.4; TAAR1 antagonist: -5.8; TAAR1 agonist: 14.2; DAGLB inh: 1.0

What do the screens show for `CC(C)=CCC/C(C)=C/CN1C(=O)N(c2ccc(F)cc2)[C@H]2C[C@@H](c3ccccc3)[C@@H](C)[C@@H](C(=O)N3CCOCC3)C[C@H]21`?
TAAR1 antagonist: 64.6*; TAAR1 agonist: 2.2; nonsel antag count: 35.1*; TAAR1 antag conf: 59.5*; Ga16 ag counter: 0.7; TAAR1 ag count: 1.2

What do the screens show for `O=C(CSc1nnc(CNC(=O)c2ccc(F)cc2)o1)NCCc1ccccc1`?
GPR7 antag: -12.2; MPTP inh: 0.2; TAAR1 antagonist: -14.1; TAAR1 agonist: -0.1; DAGLB inh: -2.2

What do the screens show for `COc1ccc(C)cc1-n1nnnc1SCc1csc(C)n1`?
GPR7 antag: 5.7; MPTP inh: 0.6; TAAR1 antagonist: 9.8; TAAR1 agonist: 8.3; DAGLB inh: -3.2

Compound activity from PubChem.
